# TDP2 inh = blocks human TDP2 phosphodiesterase activity. recombinant TDP2, T5PNP hydrolysis, p-nitrophenol absorbance 415 nm. actives 0.34% (n = 370,000). AID 720702. inhibition, % at 12.8 µM;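 active = inhibition above the mean of all tested compounds plus 3 SD, set per campaign, cut at about 25% in these data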;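 note: 0% = DMSO with enzyme and 100% = buffer with substrate but no TDP2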
#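 Evaluation: % inhibition relative to enzyme-containing and enzyme-free wells. Material: recombinant human TDP2. Benchmarks: enzyme-free and DMSO wells. Timing: enzyme reaction with compound for 2 h at 37 °C. Compound dosing: 12.8 µM only. Measured by: p-Nitrophenol epi absorbance. Reagent: T5PNP substrate at 5 mM, a TopII-DNA adduct mimic. Replication: single well per compound.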
# UHRF1 MBD2 ctr = UHRF1 methyl-DNA binding inhibition; UHRF1 binding to methylated oligo, TR-FRET; Q96T88; inhibition, % at 4.4 µM; AID 687016; actives 0.75% (n = 370,000); in the data active = inhibition above about 21%;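 note: UHRF1 SRA domain binding a hemimethylated CpG hairpin DNA probe; 0% = median of test compound wells and 100% = reference inhibitor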
# MBD2 inh = blocks human MBD2 binding to methylated DNA; Q9UBB5; TR-FRET, MBD2 binding to methylated oligonucleotide; inhibition, % at 4.4 µM; actives 0.31% (n = 370,000); AID 686964; in the data active = inhibition above about 13%
# LEDGF integ inh = blocks HIV-1 LEDGF/p75-dependent DNA integration; TR-FRET IN-LEDGF/p75 DNA integration, Eu/Cy5; inhibition, % at 3.7 µM; actives 0.64% (n = 370,000); AID 743269;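 active = inhibition above the screen-wide mean plus 3 SD, cut at about 13% in these data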;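 note: signal is the Cy5 over europium emission ratio at 671 and 618 nm; 0% = plate median of compound wells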
# DDE Tn6 FP inh = inhibitors of Tn6 peptide binding to human fibrin DD(E). actives 0.21% (n = 370,000). P02675. Fibrin DD(E) TRITC-Tn6 fluorescence polarization displacement. inhibition, % at 8.3 µM;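 active = inhibition above a per-campaign cutoff: mean of compounds within control limits plus 3 SD, cut at about 15% in these data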;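 note: 0% = median of all compound wells on the plate and 100% = blocking peptide control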
# Target sequence (P02675 whole entry, looked up): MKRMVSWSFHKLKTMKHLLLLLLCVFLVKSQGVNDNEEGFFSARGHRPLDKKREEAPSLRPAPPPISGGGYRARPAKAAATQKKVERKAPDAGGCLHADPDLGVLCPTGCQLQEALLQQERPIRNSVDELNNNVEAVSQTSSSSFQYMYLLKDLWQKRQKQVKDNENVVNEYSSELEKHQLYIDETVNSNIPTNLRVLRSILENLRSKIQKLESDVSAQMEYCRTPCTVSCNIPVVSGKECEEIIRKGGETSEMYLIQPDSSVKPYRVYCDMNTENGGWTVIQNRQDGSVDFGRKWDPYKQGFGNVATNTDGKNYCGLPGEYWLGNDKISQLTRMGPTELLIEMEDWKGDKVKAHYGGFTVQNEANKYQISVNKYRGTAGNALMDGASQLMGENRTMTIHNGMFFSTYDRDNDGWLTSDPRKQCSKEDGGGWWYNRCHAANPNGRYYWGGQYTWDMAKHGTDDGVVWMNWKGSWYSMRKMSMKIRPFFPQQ
# Tn7 DDE FP = disrupts Tn7 cyclic peptide binding to fibrin D-Dimer-E complex | FP displacement of FITC-Tn7 peptide from fibrin DD(E); 0% = median of compound wells per plate | AID 720508 | P02675 | inhibition, % at 8.3 µM | actives 0.13% (n = 370,000);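 active = inhibition above the mean of compounds falling within the control limits plus 3 SD of them, cut at about 14% in these data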;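 note: 0% = plate median of compound wells and 100% = 10 µM Aha-Tn7 peptide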
#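 Assay system: human fibrin DD(E) protein / Input: 2 µM fibrin DD(E) / Benchmarks: high control of 10 µM Aha-Tn7 peptide / Measured by: fluorescence polarization of the labelled Tn7 tracer / Medium: Tris buffer with calcium and detergent, pH 7.8 / Timing: 10 min compound pre-incubation, 3 h probe incubation at room temperature / Repeats: one replicate per compound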
# IN multimer up = HIV-1 integrase multimerization activation, counter-screen | shares compounds with LEDGF integ inh | TR-FRET HIV-1 integrase multimerization, biochemical | activation, % at 7.7 µM | actives 17% (n = 2,000) | AID 1053131; in the data active = activation above about 8.9%
# TR-FRET interf = counter-screen for LEDGF/p75 integration inhibitors: TR-FRET optical interference; 2,000 tested, under 10 active; shares compounds with LEDGF integ inh; inhibition, % at 7.7 µM; TR-FRET optical interference counterscreen, HIV-1 IN multimerization; AID 1053135;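 active = inhibition above the mean over all tested compounds plus 3 SD, which no compound reached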;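 note: 0% = integrase with antibodies and DMSO and 100% = antibodies without integrase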
# LEDGF integ conf = confirmation of HIV-1 LEDGF/p75-dependent integration inhibitors. shares compounds with LEDGF integ inh. TR-FRET LEDGF/p75-dependent HIV-1 integration, biochemical. inhibition, % at 3.7 µM. actives 36% (n = 2,000). AID 1053136; in the data active = inhibition above about 14%
# Active calls of the source: *; . = no result given. In the library only some 1.9% were active in any assay of this set; here they are far more common.
SMILES,TDP2 inh,UHRF1 MBD2 ctr,MBD2 inh,LEDGF integ inh,DDE Tn6 FP inh,Tn7 DDE FP,IN multimer up,TR-FRET interf,LEDGF integ conf
O=C1Nc2ccccc2C1Cc1ccccc1 (centres undefined),8,0,-6,-1,2,0,.,.,.
CCOC(=O)[C@@H]1CSCCS(=O)(=O)N1Cc1ccccc1,-6,-3,0,-2,6,6,.,.,.
COc1cc(/C=C2\SC(=S)N(NC(=O)c3ccc(O)cc3)C2=O)ccc1O,4,-2,-2,0,-13,-6,.,.,.
Oc1ccc(/C=N/N=C(c2ccccc2)c2ccccc2)c(O)c1O,-4,-1,-5,41*,12,0,21*,-76,84*
CCOc1cc(/C=C2\C(=O)N(Cc3ccco3)C(C)=C2C(=O)OC)ccc1O,2,1,-9,14*,5,3,1,-5,-4
CCC1CCCCN1C(=S)NN=C(C)c1ccccn1 (centres undefined),-3,-11,0,-5,-2,1,.,.,.
